In ChEMBL document CHEMBL3393048, “Discovery of potent cytotoxic ortho-aryl chalcones as new scaffold targeting tubulin and mitosis with affinity-based fluorescence” (J Med Chem, 2014):
Activity calls are given as the source filed them. The rule behind the calls is not given here.

How the values were obtained:
[1] = system: A2780; test: Antiproliferative activity against taxol-resistant human A2780 cells after 48 hrs by SRB method; type: functional, cell-based; conditions: A2780, 48 h
Procedure, shortened: (§1)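 SRB assay. Cells in DMEM high glucose with 10% FBS were seeded at 5000/well and grown 24 h; a day-0 plate was fixed at that point. Compounds were added in triplicate for 48 h. IC50 came from nonlinear regression of dose–response curves from at least two independent experiments.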

[2] = Antiproliferative activity against vincristine-resistant human HCT8 cells after 48 hrs by SRB method; type: functional, cell-based; conditions: HCT-8, 48 h
Procedure, shortened: as §1, with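 “h. Cells were fixed with TCA at 4 °C for 1 h, stained with 0.4% SRB, and the dye was solubilized in 10 mM Tris pH 10.4. OD was read at 515 nm with day-0 OD subtracted.” for “h.”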

[3] = system: A549; test: Antiproliferative activity against cis-platinum-resistant human A549 cells after 48 hrs by SRB method; type: functional, cell-based; conditions: A549, 48 h
Procedure, shortened: as §1, with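 “h. Cells were fixed with TCA at 4 °C for 1 h, stained with 0.4% SRB, and the dye was solubilized in 10 mM Tris pH 10.4. OD was read at 515 nm with day-0 OD subtracted.” for “h.”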

[4] = system: MCF7; test: Antiproliferative activity against doxorubicin-resistant human MCF7 cells after 48 hrs by SRB method; type: functional, cell-based; conditions: MCF7, 48 h; procedure, shortened: as §1
[5] = system: A549; test: Drug resistance index, ratio of IC50 for cis-platinum-resistant human A549 cells to IC50 for human A549 cells; type: functional
Procedure, shortened: (§2)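 Drug resistance index = IC50 in the resistant line / IC50 in its parental line. […] Pairs: A549/CDDP vs A549, MCF-7/DOX vs MCF-7, A2780/TAX vs A2780, HCT-8/VCT vs HCT-8.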

[6] = system: MCF7; test: Drug resistance index, ratio of IC50 for doxorubicin-resistant human MCF7 cells to IC50 for human MCF7 cells; type: functional; procedure, shortened: as §2
[7] = molecular target: T1, Tubulin (Homo sapiens) (UniProt P68371+Q9H4B7+P0DPH7+P68366+Q13509+Q71U36+P04350+Q3ZCM7+P07437+P68363+Q9BQE3+Q6PEY2+Q13885+Q9BVA1+Q9BUF5); test: Displacement of (E)-3-(4-(Dimethylamino)phenyl)-1-(4'-fluoro[1,1'-biphenyl]-2-yl)prop-2-en-1-one from tubulin (unknown origin) by fluorescence assay; type: protein-complex assay
Procedure, shortened: (§3)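 Competition assay. Tubulin (4 μM) and probe (8 μM) in general tubulin buffer at 37 °C were incubated until fluorescence plateaued (about 30 min; excitation 430, emission 510 nm). Competitors were then added at 0–80 μM and kinetics recorded at 37 °C. The stable F/F0 ratio was plotted against competitor concentration and fitted.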

[8] = system: A549; test: Antiproliferative activity against human A549 cells after 48 hrs by SRB method; type: functional, cell-based; conditions: A549, 48 h
Procedure, shortened: as §1, with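 “h. Cells were fixed with TCA at 4 °C for 1 h, stained with 0.4% SRB, and the dye was solubilized in 10 mM Tris pH 10.4. OD was read at 515 nm with day-0 OD subtracted.” for “h.”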

[9] = Antiproliferative activity against human CNE2 cells after 48 hrs by SRB method; type: functional, cell-based; conditions: CNE-2, 48 h; procedure, shortened: as §1
[10] = system: SW480; test: Antiproliferative activity against human SW480 cells after 48 hrs by SRB method; type: functional, cell-based; conditions: SW480, 48 h; procedure, shortened: as §1
[11] = system: MCF7; test: Antiproliferative activity against human MCF7 cells after 48 hrs by SRB method; type: functional, cell-based; conditions: MCF7, 48 h; procedure, shortened: as §1
[12] = system: HepG2; test: Antiproliferative activity against human HepG2 cells after 48 hrs by SRB method; type: functional, cell-based; conditions: HepG2, 48 h; procedure, shortened: as §1
[13] = system: A2780; test: Antiproliferative activity against human A2780 cells after 48 hrs by SRB method; type: functional, cell-based; conditions: A2780, 48 h; procedure, shortened: as §1
[14] = Antiproliferative activity against human HCT8 cells after 48 hrs by SRB method; type: functional, cell-based; conditions: HCT-8, 48 h; procedure, shortened: as §1
[15] = system: A2780; test: Drug resistance index, ratio of IC50 for taxol-resistant human A2780 cells to IC50 for human A2780 cells; type: functional; procedure, shortened: as §2
[16] = Drug resistance index, ratio of IC50 for vincristine-resistant human HCT8 cells to IC50 for human HCT8 cells; type: functional, HCT-8; procedure, shortened: as §2
[17] = molecular target: T1, Tubulin (Homo sapiens); test: Binding affinity to tubulin (unknown origin) by fluorescence assay in presence of DTNB; type: protein-complex assay
[18] = system: A549; test: Cell cycle arrest in human A549 cells assessed as accumulation at G2/M phase at 7.81 to 250 nM after 24 hrs by Hoechst 33342 staining-based ArrayScanVTI analysis; type: functional
Procedure, shortened: (§4)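 A549 cells were seeded at 5000/well, cultured overnight, then treated 24 h over a 7.81–250 concentration series. Cells were fixed in prewarmed paraformaldehyde 10 min, permeabilized with Triton X-100, and nuclei stained with Hoechst 33342. Imaging was by ArrayScan VTI high-content analysis. Phase percentage = cells within a gated fluorescence intensity / total cells counted.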

[19] = system: A549; test: Cell cycle arrest in human A549 cells assessed as accumulation at G2/M phase at 31.25 nM after 24 hrs by Hoechst 33342 staining-based ArrayScanVTI analysis; type: functional
[20] = molecular target: Tubulin; test: Inhibition of tubulin polymerization (unknown origin) by DAPI staining-based fluorescence microscopy; type: protein-complex assay, Homo sapiens
Procedure, shortened: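 Purified tubulin (99% pure; 20 μM as supplied) mixed with compound in general tubulin buffer (80 mM PIPES pH 6.9, 2.0 mM MgCl₂, 0.5 mM EGTA) with 1 mM GTP, 20% glycerol and DAPI reporter. Polymerization tracked kinetically at 37 °C as fluorescence rise (ex 360, em 450 nm). Duplicate wells per concentration. IC50 from at least two independent experiments.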

[21] = system: A549; test: Induction of microtubule disruption in human A549 cells assessed as massive and dotted microtubule disorder formation at 31 nM after 24 hrs by DAPI staining-based immunofluorescence microscopy; type: cell-based
[22] = system: A549; test: Induction of microtubule disruption in human A549 cells assessed as multipolarization of spindle at 31 nM after 24 hrs by DAPI staining-based immunofluorescence microscopy; type: cell-based
[23] = system: A549; test: Induction of microtubule disruption in human A549 cells assessed as multinucleation at 31 nM after 24 hrs by DAPI staining-based immunofluorescence microscopy; type: cell-based
[24] = system: A549; test: Antimitotic activity in human A549 cells assessed as inhibition of microtubule reassembly in interphase cells at 31 nM incubated for 24 hrs followed by cold treatment for 1 hr measured after 15 mins warm up by DAPI staining-based immunofluorescence microscopy; type: functional, cell-based
Procedure, shortened: (§5)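 A549 cells, 6 × 10⁴ per confocal dish, grown 24 h, then exposed 24 h (vehicle 0.5% DMSO, 37 °C). Dishes were held on ice 1 h to depolymerize microtubules, then rewarmed at 37 °C for 0, 5, 10 or 15 min. Cells were fixed in prewarmed paraformaldehyde 15 min and permeabilized with Triton X-100. […] Imaged by confocal microscopy.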

[25] = system: A549; test: Antimitotic activity in human A549 cells assessed as inhibition of microtubule reassembly in mitotic cells at 31 nM incubated for 24 hrs followed by cold treatment for 1 hr measured after 15 mins warm up by DAPI staining-based immunofluorescence microscopy; type: functional, cell-based; procedure, shortened: as §5
[26] = system: A549; test: Antimitotic activity in human A549 cells assessed as disorganized mitosis at 31 nM incubated for 24 hrs followed by cold treatment for 1 hr measured after 15 mins warm up by DAPI staining-based immunofluorescence microscopy; type: functional, cell-based; procedure, shortened: as §5
[27] = system: A549; test: Antimitotic activity in human A549 cells assessed as multipolarization of spindle at 31 nM incubated for 24 hrs followed by cold treatment for 1 hr measured after 15 mins warm up by DAPI staining-based immunofluorescence microscopy; type: functional, cell-based; procedure, shortened: as §5
[28] = system: A549; test: Antimitotic activity in human A549 cells assessed as multinucleation at 31 nM incubated for 24 hrs followed by cold treatment for 1 hr measured after 15 mins warm up by DAPI staining-based immunofluorescence microscopy; type: functional, cell-based; procedure, shortened: as §5
[29] = molecular target: T1, Tubulin (Homo sapiens); test: Binding affinity to tubulin (unknown origin) after 30 mins by fluorescence assay; type: protein-complex assay
Procedure, shortened: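 Intrinsic fluorescence on tubulin binding. Compounds were mixed with tubulin (4 μM or 8 μM) in general tubulin buffer and incubated 30 min. Readings were excitation 430/emission 510 nm or excitation 365/emission 465 nm, with kinetic reads from mixing. ΔF = stable emission minus tubulin-only fluorescence. Optimal wavelengths were set by wavelength scanning.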

[30] = molecular target: T1, Tubulin (Homo sapiens); test: Displacement of (E)-3-(4-(Dimethylamino)phenyl)-1-(4'-fluoro[1,1'-biphenyl]-2-yl)prop-2-en-1-one from tubulin (unknown origin) at 2 uM by fluorescence assay; type: protein-complex assay; procedure, shortened: as §3
[31] = system: A549; test: Antitumor activity against human A549 cells xenografted in BALB/c nude mouse assessed as reduction in tumor weight at 2 mg/kg, ip administered every other day for 2 weeks (reference value: 1.446 gm); type: functional; conditions: route intraperitoneal
[32] = system: A549; test: Antitumor activity against human A549 cells xenografted in BALB/c nude mouse assessed as reduction in tumor volume at 2 mg/kg, ip administered every other day for 2 weeks (reference value: 1806.9 mm'3); type: functional; conditions: route intraperitoneal
[33] = system: Mus musculus; test: Toxicity in BALB/c nude mouse xenografted with human A549 cells assessed as body weight at 2 mg/kg, ip administered every other day for 2 weeks; type: organism-based; design: dose 2 mg/kg, route intraperitoneal; conditions: in vivo, 336 h
Procedure, shortened: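 Female BALB/c nude mice, 5 weeks old, given 1 × 10⁷ A549 cells subcutaneously in the right flank. At about 100 mm³ tumor volume, randomized into groups of eight. Dosed ip at 2 mg/kg every other day for 2 weeks. Controls received normal saline with 0.5% DMSO and 5% Kolliphor HS 15. Body weight monitored throughout.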

[34] = system: A549; test: Cell cycle arrest in human A549 cells assessed as accumulation at G2/M phase at 62.5 nM after 24 hrs by Hoechst 33342 staining-based ArrayScanVTI analysis; type: functional; procedure, shortened: as §4

Row | SMILES | IC50 [1] [nM] | IC50 [2] [nM] | IC50 [3] [nM] | IC50 [4] [nM] | Ratio IC50 [5] | Ratio IC50 [6] | IC50 [8] [nM] | IC50 [9] [nM] | IC50 [10] [nM] | IC50 [11] [nM] | IC50 [12] [nM] | IC50 [13] [nM] | IC50 [14] [nM] | Ratio IC50 [15] | Ratio IC50 [16] | Activity [18] | IC50 [20] [nM] | Activity [34] | also measured
1 | CC[C@]1(O)C[C@H]2CN(CCc3c([nH]c4ccccc34)[C@@](C(=O)OC)(c3cc4c(cc3OC)N(C=O)[C@H]3[C@@](O)(C(=O)OC)[C@H](OC(C)=O)[C@]5(CC)C=CCN6CC[C@]43[C@@H]65)C2)C1 [VINCRISTINE] | 930 | 1900 | 56 | 4300 | 4.7 | 1063 | – | – | – | – | – | – | – | – | – | – | – | – | Activity [7]: inactive
2 | COc1ccc(/C=C/C(=O)c2ccccc2-c2cccc(F)c2)cc1O | 230 | 57 | 180 | 2 | 16 | 0.03 | 11 | 17 | 10 | 65 | 8 | 13 | 16 | 18 | 3.6 | Active | 490 | – | Activity [17]: inactive; Activity [19]: Active; Activity [21]: Active; Activity [22]: Active; Activity [23]: Active; inhibition [24]: Active; inhibition [25]: Active; Activity [26]: Active; Activity [27]: Active; Activity [28]: Active; Activity [29]: Dose-dependent effect; Activity [30]: Active; Activity [31]: 0.641 g; Activity [32]: 965.6 mm3; Activity [33]: Non-toxic
3 | COc1ccc(/C=C/C(=O)c2ccccc2-c2ccc(F)cc2)cc1B(O)O | 230 | 84 | 74 | 24 | 1.1 | 0.6 | 82 | 21 | 41 | 220 | 30 | 63 | 63 | 3.6 | 1.3 | Active | 3400 | Active | –
4 | COc1ccc(/C=C/C(=O)c2ccccc2-c2ccc(F)cc2)cc1O | 500 | 420 | 430 | 7 | 10 | 0.04 | 65 | 87 | 57 | 190 | 23 | 27 | 38 | 18 | 11 | Active | 1300 | Active | –
